# High-throughput results deposited in PubChem by several laboratories.
# Mdm2 MdmX PPI: human Mdm2/MdmX binding inhibition | SaOS-2 split-luciferase Mdm2/MdmX complementation, luminescence | inhibition, % at 8 µM | actives 3% (n = 330,000);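 active = inhibition of at least 50% at 8 µM in the primary screen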
# Target sequence (O15151 whole entry, looked up): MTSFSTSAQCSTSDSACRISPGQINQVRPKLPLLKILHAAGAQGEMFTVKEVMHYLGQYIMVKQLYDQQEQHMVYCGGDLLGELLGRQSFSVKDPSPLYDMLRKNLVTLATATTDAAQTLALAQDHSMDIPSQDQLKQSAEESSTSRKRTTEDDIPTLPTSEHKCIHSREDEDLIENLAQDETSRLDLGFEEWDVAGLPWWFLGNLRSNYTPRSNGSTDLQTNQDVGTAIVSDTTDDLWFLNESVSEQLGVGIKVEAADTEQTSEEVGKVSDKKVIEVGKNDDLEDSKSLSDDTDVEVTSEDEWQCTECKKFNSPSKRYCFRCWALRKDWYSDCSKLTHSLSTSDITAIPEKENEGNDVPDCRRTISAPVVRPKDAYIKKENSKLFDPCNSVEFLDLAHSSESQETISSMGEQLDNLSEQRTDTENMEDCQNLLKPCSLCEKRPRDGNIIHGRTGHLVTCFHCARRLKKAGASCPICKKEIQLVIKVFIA
# Target sequence (Q00987 whole entry, looked up): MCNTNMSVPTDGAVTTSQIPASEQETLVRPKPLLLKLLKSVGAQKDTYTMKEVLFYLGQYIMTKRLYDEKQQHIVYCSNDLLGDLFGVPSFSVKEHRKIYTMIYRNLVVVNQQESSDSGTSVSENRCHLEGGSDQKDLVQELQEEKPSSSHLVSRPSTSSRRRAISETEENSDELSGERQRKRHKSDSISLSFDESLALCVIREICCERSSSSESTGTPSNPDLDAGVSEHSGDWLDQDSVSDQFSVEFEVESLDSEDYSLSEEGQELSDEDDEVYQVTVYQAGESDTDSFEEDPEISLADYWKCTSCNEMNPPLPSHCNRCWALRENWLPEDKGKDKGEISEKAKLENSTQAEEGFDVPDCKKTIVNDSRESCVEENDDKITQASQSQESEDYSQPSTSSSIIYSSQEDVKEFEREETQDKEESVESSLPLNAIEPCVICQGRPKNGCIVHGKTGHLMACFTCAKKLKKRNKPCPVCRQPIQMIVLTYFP
# CSC inhib: blocks cancer stem cells; cancer stem cell-like cells viability, luminescence; inhibition, % at 7.5 µM; actives 1.1% (n = 300,000); in the data active = inhibition above about 75%; tested in HMLE shEcad cells
# L major viab: reduces viability of Leishmania major promastigotes; resazurin fluorescence viability; AID 1063; actives 9% (n = 200,000); inhibition, % at 10 µM; in the data active = inhibition above about 50%;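 note: promastigotes grown with compound for 44 hours at 28 °C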
# SKKanGAS inh: inhibitors of SKKanGAS S. pyogenes growth in kanamycin (SK-promoter or general growth effect) | BacTiter-Glo, 6 h | inhibition, % at 7.5 µM | actives 1.3% (n = 300,000) | AID 1662;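 active = mean replicate score, as percent of positive control median, at least 50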;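 note: strain carries kanamycin resistance gene driven by streptokinase promoter and grows in 40 µg/ml kanamycin; loss of luminescence reflects streptokinase promoter inhibition or plain growth inhibition; 0% = median of DMSO wells and 100% = positive control at its reference dose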
# Beta apoptosis: blocks beta cell apoptosis; protection from apoptosis, % (test concentration not listed); INS-1E cytokine-induced death, ATP luminescence, 48 h; percent of positive-control rescue, neutral wells zero; AID 435005; actives 0.8% (n = 300,000);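 active = Every replicate reaches about 75%, or at least half do and their mean reaches it too, limit read from the data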;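 note: 0% = cytokine-treated negative control wells and 100% = positive control rescue; higher means more ATP so stronger rescue from cytokine killing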
# T cruzi repl: T. cruzi replication inhibition | actives 1.4% (n = 300,000) | AID 1885 | T. cruzi beta-gal in NIH3T3, luminescence, 90 h | inhibition, % (test concentration not listed);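 active = mean inhibition across valid replicates above about 55%, limit read from the data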;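 note: signal also drops with host cell toxicity which is not excluded here; 0% = plate median of DMSO wells and 100% = zero luminescence signal; higher percent means less beta-gal luminescence so fewer parasites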
#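 Read-out: Parasite load inhibition, % | Test system: Mouse NIH/3T3 fibroblasts infected with β-gal-expressing T. cruzi Tulahuen C4 | Amount: 5,000 cells/well | Medium: DMEM, 2% fetal bovine serum | Signal: GalScreen β-gal luminescence, detergent lysis, 60 min | Timing: 3 h attach, ≥90 h co-culture | Also added: Tulahuen C4 trypomastigotes, 5000/well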
# Mdm2 MdmX conf: human Mdm2/MdmX binding inhibition, confirmed; shares compounds with Mdm2 MdmX PPI; luminescent assay; inhibition, % at 8 µM; actives 55% (n = 10,000); AID 489028; in the data active = inhibition above about 40%
# Full FLuc ctr: full-length luciferase inhibition in Mdm2/MdmX counter-screen | inhibition, % at 8 µM | actives 77% (n = 6,200) | shares compounds with Mdm2 MdmX PPI | SaOS-2 full-length luciferase counterscreen, luminescence;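 active = mean inhibition at 8 µM reaching about 37%, which flags the compound as non-specific, limit read from the data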;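 note: p53-null SaOS-2 cells with luciferase driven by a doxycycline-inducible promoter; compound on cells about two nights before reading with doxycycline added after day one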
# Numbers without * were called inactive; . = not tested or not shown. The list is not random: actives were taken first. Their share in the collection is about 9.4%.
SMILES,Mdm2 MdmX PPI,CSC inhib,L major viab,SKKanGAS inh,Beta apoptosis,T cruzi repl,Mdm2 MdmX conf,Full FLuc ctr
O=C(CF)NC(Nc1cccc2cccnc12)C(Cl)(Cl)Cl (stereo unspecified),6,-10,13,-1,-7,-4,.,.
Cn1cccc1/C=C1\C(=O)NC(=O)N(CCC2=CCCCC2)C1=O,.,.,-3,4,.,-13,.,.
CC(C)C(=O)Nc1ccc(S(=O)(=O)N2CC3CC(C2)c2cccc(=O)n2C3)cc1 (stereo unspecified),15,-9,-4,2,-8,-8,.,.
Cc1cccc(C)c1N1CCN(c2c(C)cccc2C)CC1,19,-10,.,12,-8,-7,.,.
CC(C)(C)c1cc([N+](=O)[O-])cc(C(C)(C)C)c1O,88*,47,15,3,100*,-94,39,.
CN/C=C(/Cl)P(=O)(OC(C)C)OC(C)C,-16,-5,.,-2,.,-15,.,.
C#C[C@]1(O)[C@H](O)CC2C3CC[C@H]4C[C@@H](O)CC[C@]4(C)C3CC[C@@]21C (stereo partly specified),16,-3,.,.,-3,.,.,.
Nc1ncnc2c1ccn2[C@@H]1O[C@H](CO)[C@@H](O)[C@H]1O,100*,-5,.,-1,.,86*,100*,50*
CC(Cc1cccs1)NCc1ccccc1 (stereo unspecified),-3,-6,1,2,-1,-1,.,.
CC(=O)OC(C)(C)/C=C/C(=O)C(C)(O)C1[C@H](O)C[C@@]2(C)C3CC=C4C(CC[C@@H](O)C4(C)C)[C@]3(CO)C(=O)C[C@]12C (stereo partly specified),98*,41,.,-4,.,56*,98*,0
CC12CCC3C(CC=C4CC(O)CCC43C)C1C/C(=C\c1ccccc1F)C2=O (stereo unspecified),78*,99*,1,43,-2,3,27,.
C[C@@H]1O[C@@H](O[C@@H]2C=C3CC[C@@H]4C(CC[C@]5(C)[C@@H](c6ccc(=O)oc6)CC[C@]45O)[C@@]3(C)CC2)[C@H](O)[C@H](O)[C@H]1O (stereo partly specified),87*,107*,.,.,-3,.,70*,17
CCCCn1c(=O)c(C(=O)Nc2ccccc2C)c(O)c2ccccc21,14,-2,.,1,46,-11,.,.
COc1ccc(N2C(=O)NC(=O)/C(=C/c3ccc([N+](=O)[O-])s3)C2=O)cc1,-4,-14,.,15,4,32,.,.
COc1cc(C)c(CNCCc2c[nH]c3ccccc23)cc1C,64*,38,.,0,-4,36,33,.
CCCCCCC(=O)N/N=C/c1c(O)n(CCc2ccccc2)c(=O)[nH]c1=O,59*,10,.,86*,18,.,36,.
Cc1ccc(CN2CCCC(C(=O)c3cccc(C(F)(F)F)c3)C2)o1 (stereo unspecified),13,-7,47,-4,-3,19,.,.
CCCCCCn1c(N)c(C(=O)NCCN2CCOCC2)c2nc3ccccc3nc21,58*,111*,0,10,-3,28,32,.
CC(C)OP(=O)(OC(C)C)C(O)c1ccccc1F (stereo unspecified),-31,3,-9,-4,-9,-7,.,.
O=C1CN=C(c2ccc[nH]2)c2cc(Cl)ccc2N1,65*,11,.,-3,1,4,68*,53*
C[C@H]1CCC/C=C/[C@@H]2C[C@H](O)C[C@H]2[C@H](O)/C=C/C(=O)O1,97*,100*,.,.,117*,.,98*,48*
O=C(Cc1ccccc1)N1CCN(Cc2cccc(Br)c2)CC1,20,-15,.,1,2,5,.,.
CCCCCCC(=O)N/N=C/c1c(O)n(C(C)CC)c(=S)[nH]c1=O (stereo unspecified),58*,16,.,90*,7,.,14,.
CC(C)n1c(=O)c(C=Nc2ccc(F)cc2)c(O)n(Cc2ccco2)c1=O,9,-4,-3,-9,-7,9,.,.
Cc1ccc(Cn2nnnc2CN2CCC(n3nnc4cc(C(F)(F)F)ccc43)CC2)cc1,71*,-4,53*,12,19,34,28,.
SMILES,Mdm2 MdmX PPI,CSC inhib,L major viab,SKKanGAS inh,Beta apoptosis,T cruzi repl,Mdm2 MdmX conf,Full FLuc ctr
CCOc1cc2c(cc1OCC)-n1cccc1C(c1cc(OC)ccc1F)NC2 (stereo unspecified),5,-8,.,-1,-1,21,.,.
O=[N+]([O-])c1ccc(NC2CCCC2)c2ccncc12,44,-4,.,0,4,7,.,.
CCCCn1c(O)c(C(C)=NCCc2ccccc2)c(=O)[nH]c1=O,3,-3,7,-8,6,1,.,.
C[C@]12CC[C@H](O)CC1=CCC1C2CC[C@]2(C)C(=O)[C@H](Br)CC12 (stereo partly specified),50*,4,.,.,-23,.,-10,.
O=P(Nc1cccc(F)c1)(Oc1ccccc1F)Oc1ccccc1F,1,4,.,7,-2,5,.,.
COc1cc2c(cc1OC)[C@@H]1C(=O)c3ccc4c(c3O[C@@H]1CO2)C[C@H](C(C)C)O4,58*,41,.,5,133*,-20,39,64*
O=c1[nH]c(=S)[nH]c(O)c1N=Nc1ccc(S(=O)(=O)N2CCc3ccccc32)cc1,58*,11,32,10,23,-6,23,.
Fc1ccc(C[n+]2c(-c3ccccc3)cc(-c3ccccc3)cc2-c2ccccc2)cc1,89*,37,.,7,128*,55*,69*,38*
C[C@]12CCC3C(CC[C@H]4C[C@@H](O)CC[C@]34C)[C@H]1CC[C@H]2O (stereo partly specified),25,-10,.,.,-8,.,.,.
N=c1c2c(n(Cc3ccc(Cl)cc3Cl)c3c1CCC3)CCCC2,82*,16,100*,6,121*,51,37,59*
CC(C)(C)c1nc(N2CCN(C(=O)c3ccco3)CC2)c2nnn(Cc3ccccc3Cl)c2n1,57*,119*,48,40,21,.,9,.
COc1ccc(-n2c(/C=C/c3ccc(O)cc3)nc3ccccc3c2=O)cc1,50*,38,.,18,.,24,24,.
Cc1ccc(C)c(NP(=O)(Oc2ccccc2)Oc2ccccc2)c1,58*,46,.,12,5,-13,72*,68*
CC(=O)OC1(c2ccc(C)cc2)CN2CCC1c1ccccc12 (stereo unspecified),28,-26,9,-7,-2,-24,.,.
